EBV gp42 inh: Epstein-Barr virus gp42 inhibitors, primary screen, biochemical, uHTS, fluorescence polarization; inhibition, % (tested at 21.74 µM); 220,000 tested, 0.42% active; Fluorescence polarization binding assay, mP read-out; in the data active means inhibition above about 50%
Target sequence (Q1HVG2 whole entry, looked up): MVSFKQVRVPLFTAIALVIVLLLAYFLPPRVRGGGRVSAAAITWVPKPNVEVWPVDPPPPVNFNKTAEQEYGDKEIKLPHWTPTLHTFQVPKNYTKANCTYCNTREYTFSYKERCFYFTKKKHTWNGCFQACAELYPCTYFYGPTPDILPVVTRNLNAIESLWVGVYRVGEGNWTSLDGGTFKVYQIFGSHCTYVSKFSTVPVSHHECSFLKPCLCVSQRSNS
Tb MetRS inh: T. brucei MetRS inhibitors, primary screen, biochemical, luminescence | purified T. brucei MetRS, ATP depletion, Kinase-Glo luminescence | methionyl-tRNA synthetase (Trypanosoma brucei brucei) | 360,000 tested, 0.4% active | inhibition, % at 11.9 µM | AID 624268, 2012;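 active means inhibition above a per-plate cutoff of the control wells' mean inhibition plus 3 SD, cut at about 5.5% in these data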
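Material: parasite MetRS enzyme / Replication: singlicate, one well per compound / Signal: luminescence of leftover ATP / Schedule: 2 h aminoacylation at 25 °C after 15 min preincubation / Medium: HEPES-MgCl2-KCl buffer plus DTT, spermine, BSA, pyrophosphatase / Doses: 11.9 µM single point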
WT yeast gro inh: growth inhibition of WT strain, primary screen, mitochondrial fusion inhibitor project, WT and mutant strains, chemical genetic. 190,000 tested, 2.1% active. AID 1362, 2008. mitochondrial fusion phenotypic screen. inhibition, % at 10 µM; in the data active means inhibition above about 58%; tested in S. cerevisiae
MPTP block: mitochondrial permeability transition pore inhibitors, primary screen, biochemical, isolated mouse mitochondria, absorbance; Ca2+ swelling absorbance, 30 min; inhibition, % at 10 µM; 360,000 tested, 1.4% active;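 active means inhibition of 50% or more, scaled per plate between neutral and stimulator controls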
CHOP inh: inhibitors of CHOP promoter induction, primary screen, cell-based, unfolded protein response, luciferase reporter; CHO-K1 CHOP-promoter luciferase, tunicamycin-induced, 15-18 h; inhibition, % at 10 µM; 220,000 tested, 3.8% active; AID 2732, 2010;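 active means compounds that reduced the stress-induced luciferase reporter signal by more than about 70% of percent inhibition, limit read from the data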
GRIN3A LBD mod: binders of NR3A ligand-binding domain, primary screen, biophysical, differential scanning fluorimetry, uHTS | NR3A LBD differential scanning fluorimetry, Tm shift; 0% = protein alone, 100% = glycine-bound protein | Tm shift relative to glycine control, % at 25 µM | 340,000 tested, 2.5% active | AID 1259313, 2017;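 active means melting temperature shift of at least 10% of the positive control shift, at one fixed dose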
A number is an active result; i = inactive; nt = no result shown. An excerpt weighted towards active compounds, which were near 6.4% of everything screened.

SMILES | EBV gp42 inh | Tb MetRS inh | WT yeast gro inh | MPTP block | CHOP inh | GRIN3A LBD mod
CN(C(=O)COC(=O)Cc1c(Cl)cccc1Cl)c1c(N)n(Cc2ccccc2)c(=O)[nH]c1=O | nt | i | nt | i | nt | i
Cc1ccc(-c2nnc3sc(C4COc5ccccc5O4)nn23)cc1 (stereo not given) | i | i | 75 | i | i | i
O=C(COC(=O)c1ccccc1O)Nc1ccc(OC(F)F)cc1 | i | i | i | i | 72.4 | i
COc1ccc(NC(=O)CCCNC(=O)c2ccc(Cl)cc2)cc1OC | nt | i | nt | i | nt | i
CC(=O)c1ccc(OCc2cc(C(=O)NCC3CCCCO3)no2)cc1 (stereo not given) | nt | i | nt | i | nt | i
CCC1=NN2C(=N)/C(=C\c3cccn3-c3ccc(Br)cc3)C(=O)N=C2S1 | 59 | i | i | i | i | i
CC1=Nc2cc([N+](=O)[O-])ccc2NC(C)(C)C1 | i | i | i | i | i | i
CC(NC(=O)Cn1ncc(Cl)c(Cl)c1=O)C12CC3CC(CC(C3)C1)C2 (stereo not given) | i | i | 64 | i | 109 | i
COc1cccc(N(C(=O)CCl)C(C(=O)NCCc2ccccc2)c2cccs2)c1 (stereo not given) | i | i | i | i | i | i
Cc1ccc2oc(=O)c3cnn(CC(=O)N4CCc5ccccc5C4)c3c2c1 | i | i | i | i | i | i
Nc1nnc(-c2cc3c(ccc4ccccc43)oc2=O)s1 | 65.6 | nt | i | nt | i | nt
COc1ccc(OC)c(NC(=O)c2ccc3c(=O)n(CCc4ccccc4)c(=S)[nH]c3c2)c1 | i | i | i | i | 100 | 15
CCC(C(=O)Nc1ccc(OC)c(Cl)c1)c1ccccc1 (stereo not given) | i | i | 59 | i | i | i
O=S(=O)([N-]c1nc2ccccc2nc1-[n+]1ccc(-c2ccncc2)cc1)c1ccccc1 | 56 | i | i | i | i | i
CC(C)(C)c1ccc(C(=O)NCC(=O)OCC(=O)Nc2nc(-c3ccc(F)cc3)cs2)cc1 | i | i | i | i | 73.5 | 10.2
COC(=O)/C(C#N)=C/c1ccc(-c2ccc(S(N)(=O)=O)cc2)o1 | i | i | nt | i | i | i
CC1CC1C(=O)Nc1nc(-c2cccs2)c(-c2cccs2)s1 (stereo not given) | i | i | 76 | i | i | i
C=C(C)C1CC=C(C)/C(=N/NC(=O)COc2ccccc2Cl)C1 (stereo not given) | i | i | 58.3 | i | i | i
NS(=O)(=O)c1ccc(NN=C2CCCCC2)c([N+](=O)[O-])c1 | i | i | i | i | i | 11
COCCn1c(SCC(=O)N2CCC(C)CC2)nc2c(c1=O)SCC2 | nt | i | nt | i | nt | 11.1
COc1cccc(/C=N/Nc2nc(Nc3ccccc3)nc(-n3nc(C)cc3C)n2)c1O | i | i | i | i | 87.2 | i
COc1ccc(-n2c(SC)nnc2-c2c[nH]c3ccccc23)cc1 | i | i | i | i | i | i
CC(C)C(NC(=O)C(c1ccccc1)c1ccccc1)c1nc2ccccc2[nH]1 (stereo not given) | i | i | i | i | 77 | i
CCSc1sccc1C1C(C#N)=C(N)N(c2cccnc2)C2=C1C(=O)CCC2 (stereo not given) | i | i | i | i | i | i
C(=C\c1ccco1)/c1nc2ccccc2[nH]1 | i | i | i | i | i | i
SMILES | EBV gp42 inh | Tb MetRS inh | WT yeast gro inh | MPTP block | CHOP inh | GRIN3A LBD mod
CCOC(=O)C(=O)N(Nc1ccc(C)cc1)c1ccc(C)cc1 | i | i | nt | i | i | 11
O=C(Nc1ccc2ncccc2c1)c1ccccc1Br | nt | i | nt | i | nt | 17.6
O=C(Cc1cccc2ccccc12)NCC1CCCO1 (stereo not given) | i | i | i | i | i | 13.1
O=C(COC(=O)c1ccccc1Nc1ccccc1)Nc1ccccc1 | i | i | i | i | 78.0 | i
O=C(N=Nc1c(O)n(C2OC(=O)c3ccccc32)c2ccccc12)c1ccc(O)cc1 (stereo not given) | i | i | i | i | 78.4 | i
Cc1c(C(=O)Nc2cccc(F)c2)cnn1-c1ccccc1 | nt | i | nt | i | nt | i
CCOC(=O)C1=C(C)OC(N)=C(C#N)C1c1ccc(O)c(OC)c1 (stereo not given) | i | i | i | i | i | i
O=C(/C=C/c1cn(CC(O)CN2CCCCC2)c2ccccc12)c1ccccc1 (stereo not given) | i | i | nt | i | i | i
Cc1nc2ccc(NC(=O)c3ccc([N+](=O)[O-])cc3)cc2s1 | i | i | i | i | i | i
Nc1nc(Nc2ccccc2)n[nH]1 | i | i | nt | i | i | i
CCN1C(=O)CC(N2CCC(C(=O)N3CCCCCC3)CC2)C1=O (stereo not given) | i | i | i | i | i | i
CC1CCCCC1NC(=O)CN1C(=O)COc2ccccc21 (stereo not given) | nt | i | nt | i | nt | i
Nc1c(-c2ccccc2)c(CN2CCOCC2)nn1-c1ccc(C(=O)O)cc1 | i | i | i | i | i | i
Cc1cccc(C)c1NC(=S)N1CC(C)OC(C)C1 (stereo not given) | i | i | nt | i | i | i
NC(=S)Nc1ccc(Oc2ccc(NC(N)=S)cc2)cc1 | i | i | i | i | i | 14
NNC(=O)c1cc2cc(OC(F)(F)F)ccc2[nH]1 | i | i | nt | i | i | i
CC(C)(C)c1ccccc1OCCOCCN1CCCCCC1 | i | i | 68 | i | i | i
Cc1cc2oc(C(=O)Nc3ccc(S(=O)(=O)Nc4nccs4)cc3)cc(=O)c2cc1Cl | i | i | i | i | i | 17.4
CS(=O)(=O)c1nc(-c2ccccc2)cc(-c2ccccc2)c1C#N | i | i | i | i | i | i
O=C(C1=C[C@H](C2CCCCC2)C[C@H](OCc2ccc(CO)cc2)O1)N1CCN(Cc2ccccc2)CC1 | i | i | 72 | i | i | i
O=C(CN1CCN(c2ccccc2)CC1)c1ccc2cc[nH]c2c1 | i | i | i | i | i | i
O=C(NCc1ccccc1)c1c[nH]c2ccc(S(=O)(=O)Nc3ccc4c(c3)OCCO4)cc2c1=O | i | i | i | i | i | 12
Cc1ccc(NS(=O)(=O)c2ccc(Cl)c(NC(=S)NC(=O)C3CCCCC3)c2)cc1Cl | i | i | i | i | 95.6 | 32.9
CC(=O)c1cnc2cc(-c3ccc(Cl)cc3)nn2c1C | i | i | i | i | i | i
O=C1/C(=C\c2ccc(O)c(O)c2)SC(=S)N1Cc1ccccc1 | nt | i | nt | i | nt | 29.2
